# Assay results: ChEMBL document CHEMBL5653622 (Oncotarget, 2016)
# Activity calls are given as the source filed them. The rule behind the calls is not given here.
# What was measured:
# [1] = biological target: AMP-activated protein kinase (AMPK) alpha-1/beta-1/gamma-1 (Homo sapiens, UniProt P54619+Q13131+Q9Y478); test: Inhibition of AMPK alpha1/beta1/gamma1 (unknown origin) by FRET based Z-LYTE kinase assay; format: protein-complex assay
# [2] = system: Mus musculus; test: In vivo inhibition of CHK1 in CRTac:Ncr-Fox1 athymic mouse xenografted with human Calu-6 cells assessed as inhibition of CHK1 phosphorylation on S296 at 150 mg/kg, po in presence of gemcitabine and carboplatin by Western blotting analysis; format: functional, organism-based
# Procedure, shortened: (§1)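 Female CRTac:Ncr-Fox1(nu) athymic mice carried s.c. Calu6 xenografts. Tumors were taken 6h after the last inhibitor dose, lysed in CHAPS buffer, and immunoblotted with GAPDH as loading control.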
# [3] = biological target: Serine/threonine-protein kinase 16 (Homo sapiens) (UniProt O75716); test: Inhibition of human MPSK1 assessed as remaining activity at 10 uM in presence of ATP by radiometric kinase assay relative to control
# Chain of Serine/threonine-protein kinase 16 (Homo sapiens) (O75716 whole entry): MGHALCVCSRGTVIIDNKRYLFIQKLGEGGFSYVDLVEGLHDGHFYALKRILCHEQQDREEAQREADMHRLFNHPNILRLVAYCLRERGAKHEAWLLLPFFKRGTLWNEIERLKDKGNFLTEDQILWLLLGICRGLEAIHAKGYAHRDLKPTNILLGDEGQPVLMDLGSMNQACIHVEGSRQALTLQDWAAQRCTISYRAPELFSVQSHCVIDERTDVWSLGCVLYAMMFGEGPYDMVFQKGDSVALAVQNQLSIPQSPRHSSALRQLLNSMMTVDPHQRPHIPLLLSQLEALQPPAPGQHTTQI
# [4] = biological target: Tyrosine-protein kinase Yes (Homo sapiens) (UniProt P07947); test: Inhibition of human YES1 assessed as remaining activity at 10 uM in presence of ATP by radiometric kinase assay relative to control
# Chain of Tyrosine-protein kinase Yes (Homo sapiens) (P07947 2-543 limits assumed): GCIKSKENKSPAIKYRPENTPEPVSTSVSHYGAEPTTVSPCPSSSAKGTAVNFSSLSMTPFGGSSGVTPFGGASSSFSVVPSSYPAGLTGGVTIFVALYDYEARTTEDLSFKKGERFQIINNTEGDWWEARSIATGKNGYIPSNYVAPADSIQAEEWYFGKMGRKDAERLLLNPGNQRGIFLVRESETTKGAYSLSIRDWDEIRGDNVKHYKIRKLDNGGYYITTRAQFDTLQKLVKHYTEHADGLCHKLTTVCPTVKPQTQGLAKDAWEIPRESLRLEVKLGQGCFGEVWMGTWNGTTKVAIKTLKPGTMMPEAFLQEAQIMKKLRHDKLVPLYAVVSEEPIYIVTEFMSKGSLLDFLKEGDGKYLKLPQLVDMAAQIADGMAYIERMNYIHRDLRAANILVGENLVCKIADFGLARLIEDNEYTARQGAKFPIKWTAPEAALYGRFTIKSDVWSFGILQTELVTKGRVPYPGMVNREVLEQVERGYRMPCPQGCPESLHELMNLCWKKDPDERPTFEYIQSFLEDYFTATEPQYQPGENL
# [5] = Plasma protein binding in nude mouse at 10 uM; format: ADME, cell-free
# [6] = biological target: Proto-oncogene tyrosine-protein kinase Src (Homo sapiens) (UniProt P12931); test: Inhibition of human Src assessed as remaining activity at 10 uM in presence of ATP by radiometric kinase assay relative to control
# Chain of Proto-oncogene tyrosine-protein kinase Src (Homo sapiens) (P12931 2-536 limits assumed): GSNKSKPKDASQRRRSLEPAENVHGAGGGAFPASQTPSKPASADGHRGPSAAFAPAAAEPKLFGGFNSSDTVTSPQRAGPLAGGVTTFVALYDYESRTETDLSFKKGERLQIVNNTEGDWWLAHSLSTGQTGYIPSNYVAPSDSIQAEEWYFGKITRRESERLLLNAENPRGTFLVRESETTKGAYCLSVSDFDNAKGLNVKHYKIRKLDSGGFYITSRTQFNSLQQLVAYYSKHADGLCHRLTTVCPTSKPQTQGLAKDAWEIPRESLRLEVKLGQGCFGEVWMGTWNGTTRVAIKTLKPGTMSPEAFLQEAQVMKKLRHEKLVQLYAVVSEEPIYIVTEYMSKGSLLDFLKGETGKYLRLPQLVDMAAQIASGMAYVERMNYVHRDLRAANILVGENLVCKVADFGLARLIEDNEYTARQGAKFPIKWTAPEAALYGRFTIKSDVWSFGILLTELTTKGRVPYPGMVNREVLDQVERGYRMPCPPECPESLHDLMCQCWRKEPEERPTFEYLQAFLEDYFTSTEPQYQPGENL
# [7] = Inhibition of human CDK2/Cyclin A by FRET based Z-LYTE kinase assay
# [8] = biological target: Serine/threonine-protein kinase PAK 4 (Homo sapiens) (UniProt O96013); test: Inhibition of human PAK4 assessed as remaining activity at 10 uM in presence of ATP by radiometric kinase assay relative to control
# [9] = AUC (0 to t) in BALB/C mouse spleen at 10 mg/kg, iv by LC/MS-MS analysis; format: ADME, organism-based
# [10] = Clearance in BALB/C mouse plasma at 10 mg/kg, po by LC/MS-MS analysis; format: ADME, organism-based
# Procedure, shortened: (§2)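 Female BALB/c mice received a single 10mg/kg bolus i.v. or p.o. Plasma (and spleen homogenate) extracted with methanol containing internal standards. Concentrations were measured by LC/MS-MS and PK parameters calculated with modelling software.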
# [11] = biological target: Mitogen-activated protein kinase 14 (Homo sapiens) (UniProt Q16539); test: Inhibition of human p38a MAPK assessed as remaining activity at 10 uM in presence of ATP by radiometric kinase assay relative to control
# Chain of Mitogen-activated protein kinase 14 (Homo sapiens) (Q16539 whole entry): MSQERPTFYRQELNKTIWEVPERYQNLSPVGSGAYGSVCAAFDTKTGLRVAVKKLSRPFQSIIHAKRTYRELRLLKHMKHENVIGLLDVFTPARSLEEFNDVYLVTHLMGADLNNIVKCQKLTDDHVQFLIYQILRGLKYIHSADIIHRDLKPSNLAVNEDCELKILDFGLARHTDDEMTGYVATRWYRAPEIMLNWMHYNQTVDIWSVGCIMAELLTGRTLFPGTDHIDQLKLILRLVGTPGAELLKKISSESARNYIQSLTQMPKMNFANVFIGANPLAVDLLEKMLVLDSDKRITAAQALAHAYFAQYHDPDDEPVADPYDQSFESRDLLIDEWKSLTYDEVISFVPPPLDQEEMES
# [12] = biological target: Serine/threonine-protein kinase BRSK1 (Homo sapiens) (UniProt Q8TDC3); test: Inhibition of human BRSK1 at 10 uM in presence of ATP by radiometric kinase assay relative to control
# [13] = biological target: Mitogen-activated protein kinase 13 (Homo sapiens) (UniProt O15264); test: Inhibition of human p38d MAPK assessed as remaining activity at 10 uM in presence of ATP by radiometric kinase assay relative to control
# [14] = Cmax in BALB/C mouse spleen at 10 mg/kg, po by LC/MS-MS analysis; format: ADME, organism-based; procedure, shortened: as §2
# [15] = system: Mus musculus; test: In vivo inhibition of CHK1 in CRTac:Ncr-Fox1 mouse xenografted with human HT-29 cells assessed as reduction of phosphorylation of CHK1 on S296 at 50 mg/kg, po administered for 24 hrs by Western blotting analysis; format: functional, organism-based
# Procedure, shortened: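 HT29 s.c. xenografts in female athymic nude mice. Single gemcitabine dose 100mg/kg i.v. on day 0, then one inhibitor dose 50 or 100mg/kg p.o. (DPTW vehicle) 24h later. Tumors taken 24h after the last dose, western blotted, and signals quantified by normalizing to GAPDH.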
# [16] = biological target: Serine/threonine-protein kinase STK11 (Homo sapiens) (UniProt Q15831); test: Inhibition of human LKB1 assessed as remaining activity at 10 uM in presence of ATP by radiometric kinase assay relative to control
# Chain of Serine/threonine-protein kinase STK11 (Homo sapiens) (Q15831 whole entry): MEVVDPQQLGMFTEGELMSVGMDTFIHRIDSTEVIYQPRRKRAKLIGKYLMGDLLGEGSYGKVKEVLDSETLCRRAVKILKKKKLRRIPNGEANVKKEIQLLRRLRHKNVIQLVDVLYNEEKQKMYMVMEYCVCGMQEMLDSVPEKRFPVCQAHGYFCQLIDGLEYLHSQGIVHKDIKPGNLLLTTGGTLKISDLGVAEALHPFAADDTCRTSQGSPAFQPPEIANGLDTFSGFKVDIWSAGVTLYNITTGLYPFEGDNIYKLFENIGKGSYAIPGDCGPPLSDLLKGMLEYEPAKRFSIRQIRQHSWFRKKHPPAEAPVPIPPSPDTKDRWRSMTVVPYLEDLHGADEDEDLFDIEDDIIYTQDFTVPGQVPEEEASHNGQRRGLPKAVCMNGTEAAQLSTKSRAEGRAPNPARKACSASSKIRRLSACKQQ
# [17] = system: Mus musculus; test: In vivo inhibition of total CHK1 in CRTac:Ncr-Fox1 athymic mouse xenografted with human Calu-6 cells at 150 mg/kg, po in presence of gemcitabine and carboplatin by Western blotting analysis; format: functional, organism-based; procedure, shortened: as §1
# [18] = Cmax in BALB/C mouse plasma at 10 mg/kg, po by LC/MS-MS analysis; format: ADME, organism-based; procedure, shortened: as §2
# [19] = species: Homo sapiens; test: Inhibition of human AMPK at 10 uM in presence of ATP by radiometric kinase assay relative to control
# [20] = biological target: T1, Ribosomal protein S6 kinase alpha-1 (Homo sapiens, UniProt Q15418); test: Inhibition of human RSK1 by 33P radiometric kinase assay
# T1 sequence (Q15418 whole entry): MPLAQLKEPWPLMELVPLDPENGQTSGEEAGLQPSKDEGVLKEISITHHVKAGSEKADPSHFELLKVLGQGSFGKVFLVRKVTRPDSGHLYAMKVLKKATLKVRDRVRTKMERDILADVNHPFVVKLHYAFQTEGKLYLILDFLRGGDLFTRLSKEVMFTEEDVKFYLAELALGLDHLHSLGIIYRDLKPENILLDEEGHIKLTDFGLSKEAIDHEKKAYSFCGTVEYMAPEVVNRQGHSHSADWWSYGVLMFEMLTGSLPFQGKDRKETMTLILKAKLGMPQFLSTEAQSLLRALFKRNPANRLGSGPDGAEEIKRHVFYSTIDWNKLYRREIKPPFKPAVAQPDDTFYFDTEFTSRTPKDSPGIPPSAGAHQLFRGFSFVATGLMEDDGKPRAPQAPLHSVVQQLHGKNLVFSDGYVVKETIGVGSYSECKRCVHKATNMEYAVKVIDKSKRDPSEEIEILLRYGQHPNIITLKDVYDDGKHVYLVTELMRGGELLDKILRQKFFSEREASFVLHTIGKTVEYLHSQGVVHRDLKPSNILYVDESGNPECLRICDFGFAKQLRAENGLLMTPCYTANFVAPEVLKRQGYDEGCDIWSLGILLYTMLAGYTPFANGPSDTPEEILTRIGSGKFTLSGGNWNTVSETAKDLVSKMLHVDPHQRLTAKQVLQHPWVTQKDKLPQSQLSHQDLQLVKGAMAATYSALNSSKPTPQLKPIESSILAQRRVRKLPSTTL
# [21] = biological target: Ephrin type-A receptor 4 (Homo sapiens) (UniProt P54764); test: Inhibition of human EPH-A4 assessed as remaining activity at 10 uM in presence of ATP by radiometric kinase assay relative to control
# Chain of Ephrin type-A receptor 4 (Homo sapiens) (P54764 whole entry, canonical isoform): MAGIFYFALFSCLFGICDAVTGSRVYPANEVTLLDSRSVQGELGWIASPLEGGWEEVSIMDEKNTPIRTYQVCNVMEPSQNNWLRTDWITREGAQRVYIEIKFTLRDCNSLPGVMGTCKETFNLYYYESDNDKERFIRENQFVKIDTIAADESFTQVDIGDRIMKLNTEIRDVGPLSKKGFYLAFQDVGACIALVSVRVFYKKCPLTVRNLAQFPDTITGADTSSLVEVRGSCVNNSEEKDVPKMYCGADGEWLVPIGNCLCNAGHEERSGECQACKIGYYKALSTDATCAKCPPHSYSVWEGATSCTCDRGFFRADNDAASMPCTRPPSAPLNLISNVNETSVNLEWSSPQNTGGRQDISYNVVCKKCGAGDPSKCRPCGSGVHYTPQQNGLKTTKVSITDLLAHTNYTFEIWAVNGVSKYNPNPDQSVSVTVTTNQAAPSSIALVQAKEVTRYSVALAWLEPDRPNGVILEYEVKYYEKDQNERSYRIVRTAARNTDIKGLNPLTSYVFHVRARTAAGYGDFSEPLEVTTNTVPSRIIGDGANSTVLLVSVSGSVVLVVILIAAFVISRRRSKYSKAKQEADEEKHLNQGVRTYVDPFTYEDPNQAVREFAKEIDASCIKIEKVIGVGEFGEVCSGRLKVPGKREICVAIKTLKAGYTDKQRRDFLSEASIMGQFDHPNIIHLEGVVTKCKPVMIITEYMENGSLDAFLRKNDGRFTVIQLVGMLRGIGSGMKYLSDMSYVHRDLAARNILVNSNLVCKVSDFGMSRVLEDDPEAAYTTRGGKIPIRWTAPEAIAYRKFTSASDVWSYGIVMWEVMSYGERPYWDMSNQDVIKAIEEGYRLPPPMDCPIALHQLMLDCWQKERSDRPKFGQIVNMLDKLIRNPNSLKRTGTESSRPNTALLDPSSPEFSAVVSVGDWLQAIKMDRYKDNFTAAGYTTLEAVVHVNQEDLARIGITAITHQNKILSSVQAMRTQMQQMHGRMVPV
# [22] = biological target: Phosphorylase b kinase gamma catalytic chain, skeletal muscle/heart isoform (Homo sapiens, UniProt Q16816); test: Inhibition of PHKG1 (unknown origin) by FRET based Z-LYTE kinase assay
# [23] = biological target: Vascular endothelial growth factor receptor 2 (Homo sapiens, UniProt P35968); test: Inhibition of VEGFR2 (unknown origin) by FRET based Z-LYTE kinase assay
# [24] = biological target: Ephrin type-B receptor 1 (Homo sapiens) (UniProt P54762); test: Inhibition of human EPH-B1 assessed as remaining activity at 10 uM in presence of ATP by radiometric kinase assay relative to control
# [25] = biological target: Mitogen-activated protein kinase 12 (Homo sapiens) (UniProt P53778); test: Inhibition of human p38g MAPK assessed as remaining activity at 10 uM in presence of ATP by radiometric kinase assay relative to control
# Chain of Mitogen-activated protein kinase 12 (Homo sapiens) (P53778 whole entry): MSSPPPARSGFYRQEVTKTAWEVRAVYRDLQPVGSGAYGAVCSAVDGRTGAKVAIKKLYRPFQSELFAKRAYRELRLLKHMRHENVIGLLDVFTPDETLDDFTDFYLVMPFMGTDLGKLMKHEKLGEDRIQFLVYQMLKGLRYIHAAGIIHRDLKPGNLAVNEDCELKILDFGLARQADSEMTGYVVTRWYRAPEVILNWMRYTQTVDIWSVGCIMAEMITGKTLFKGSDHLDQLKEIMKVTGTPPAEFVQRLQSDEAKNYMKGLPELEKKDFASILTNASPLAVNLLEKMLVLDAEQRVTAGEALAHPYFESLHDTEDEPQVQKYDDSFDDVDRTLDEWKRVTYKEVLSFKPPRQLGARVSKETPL
# [26] = biological target: T1, Ribosomal protein S6 kinase alpha-1; test: Inhibition of human RSK1 assessed as remaining activity at 10 uM in presence of ATP by radiometric kinase assay relative to control
# [27] = Toxicity in CRTac:Ncr-Fox1 mouse xenografted with human HT-29 cells assessed as body weight at 12.5 mg/kg, po administered for 16 days in presence of gemcitabine relative to control; format: organism-based; conditions: in vivo, 384 h, time 16 day
# [28] = biological target: Dual specificity mitogen-activated protein kinase kinase 2 (Homo sapiens) (UniProt P36507); test: Inhibition of human MKK2 assessed as remaining activity at 10 uM in presence of ATP by radiometric kinase assay relative to control
# [29] = biological target: MAP/microtubule affinity-regulating kinase 4 (Homo sapiens) (UniProt Q96L34); test: Inhibition of human MARK4 assessed as remaining activity at 10 uM in presence of ATP by radiometric kinase assay relative to control
# [30] = biological target: Serine/threonine-protein kinase PAK 2 (Homo sapiens) (UniProt Q13177); test: Inhibition of human PAK2 assessed as remaining activity at 10 uM in presence of ATP by radiometric kinase assay relative to control
# Chain of Serine/threonine-protein kinase PAK 2 (Homo sapiens) (Q13177 whole entry): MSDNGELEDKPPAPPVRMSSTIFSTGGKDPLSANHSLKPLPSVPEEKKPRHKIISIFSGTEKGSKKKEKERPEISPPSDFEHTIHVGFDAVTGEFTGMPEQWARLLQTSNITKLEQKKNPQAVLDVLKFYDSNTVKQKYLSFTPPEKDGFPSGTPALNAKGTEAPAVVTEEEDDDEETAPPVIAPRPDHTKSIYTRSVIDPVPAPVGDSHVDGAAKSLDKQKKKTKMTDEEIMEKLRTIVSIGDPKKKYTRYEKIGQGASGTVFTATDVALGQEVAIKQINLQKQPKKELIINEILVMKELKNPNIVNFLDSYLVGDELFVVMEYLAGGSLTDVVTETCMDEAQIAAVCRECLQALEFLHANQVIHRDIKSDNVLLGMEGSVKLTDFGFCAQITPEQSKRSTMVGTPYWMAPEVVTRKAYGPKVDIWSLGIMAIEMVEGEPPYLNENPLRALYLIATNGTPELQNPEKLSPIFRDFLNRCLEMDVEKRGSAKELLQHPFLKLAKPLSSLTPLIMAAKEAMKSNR
compound,measurement,setting,value
N#Cc1cnc(Nc2cc(NC[C@H]3CNCCO3)c(C(F)(F)F)cn2)cn1 [SRA-737],IC50,[1],2.97 µM
same,inhibition,[2],Active
same,Activity,[3],122%
same,Activity,[4],65%
same,PPB,[5],75.6%
same,Activity,[6],93%
same,IC50,[7],3.85 µM
same,Activity,[8],49%
same,AUC(0-t),[9],262 µM·h
same,CL/F,[10],36 mL/min/kg
same,Activity,[11],120%
same,inhibition,[12],88%
same,Activity,[13],54%
same,Cmax,[14],30.1 µM
same,Activity,[15],Active
same,Activity,[16],44%
same,inhibition,[17],Active
same,Cmax,[18],1.62 µM
same,inhibition,[19],68%
same,IC50,[20],0.362 µM
same,Activity,[21],71%
same,IC50,[22],3.47 µM
same,IC50,[23],2.1 µM
same,Activity,[24],111%
same,Activity,[25],95%
same,Activity,[26],7%
same,Activity,[27],97.5%
same,Activity,[28],61%
same,Activity,[29],39%
same,Activity,[30],96%
